Measurements published in ChEMBL document CHEMBL1153845, “New derivatives of 3,5-substituted-1,4,2-dioxazoles: synthesis and activity against Entamoeba histolytica” (Eur J Med Chem, 2009).

Tests used:
Entamoeba histolytica = assay: Antiamnesic activity against Entamoeba histolytica HM-1:IMSS after 72 hrs by trypan blue exclusion assay; type: functional, organism-based
Outline: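 Microdilution in TYIS-33 medium, trophozoites counted by haemocytometer with trypan blue viability check, 1.7 × 10⁴ organisms/well. Plates gassed with N₂ 10 min, 37 °C for 72 h. Washed with 0.9% NaCl, methanol-fixed, eosin-stained, dye released with 0.1 N NaOH, OD 490 nm. % inhibition vs log dose, IC50 by linear regression. Metronidazole standard. Three independent experiments.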

[1] = Cytotoxicity against HEK cells after 44 hrs by MTT assay; type: cell-based; settings: Homo sapiens, HEK293, 44 h
Outline: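 Transformed human kidney epithelial (Graham) cells kept at 37 °C in 5% CO₂. Trypsinized cells at 0.5 million cells/ml plated with compounds for 44 h, then 2 mM MTT for a further 4 h. Formazan dissolved in DMSO, absorbance 540 nm with 690 nm reference, % viability vs controls. Three independent experiments.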

[2] = Safety index, ratio of IC50 for HEK cells to IC50 for Entamoeba histolytica HM-1:IMSS; type: toxicity, cell-based, HEK293; settings: human, HEK cells (versus Entamoeba histolytica HM-1:IMSS); read-out: Ratio IC50
[3] = in the assay text read “Antiamoebic” for “Antiamnesic”

Row | Compound | IC50 (Entamoeba histolytica; [3]) | IC50 [1] | selectivity ratio [2] | IC50 (Entamoeba histolytica)
1 | Cc1ccc(C2ON=C(c3cccc(Cl)c3)O2)cc1 (stereo unspecified) | > 1.8 µM | > 100 µM | > 55.5 | –
2 | Clc1cccc(C2=NOC(c3cccc(Cl)c3)O2)c1 (stereo unspecified) | 0.91 µM | > 100 µM | > 110 | –
3 | CC1(c2cccc(Br)c2)ON=C(c2ccc(Cl)cc2)O1 (stereo unspecified) | – | > 100 µM | > 55.5 | > 1.8 µM
4 | CCC1(c2cccc(Br)c2)ON=C(c2ccccc2Cl)O1 (stereo unspecified) | – | > 100 µM | > 55.5 | > 1.8 µM
5 | Clc1cccc(C2ON=C(c3ccccc3Cl)O2)c1 (stereo unspecified) | – | > 100 µM | > 139 | 0.72 µM
6 | Clc1cccc(C2=NOC(c3ccccc3Cl)O2)c1 (stereo unspecified) | 0.62 µM | > 100 µM | > 161 | –
7 | CC1(c2ccccn2)ON=C(c2ccc(Cl)cc2)O1 (stereo unspecified) | – | > 100 µM | > 63.3 | 1.58 µM
8 | CC1(c2ccccn2)ON=C(c2cccc(Cl)c2)O1 (stereo unspecified) | – | > 100 µM | > 57.8 | 1.73 µM
9 | Clc1cccc(C2=NOC(c3ccc(Cl)c(Cl)c3)O2)c1 (stereo unspecified) | – | > 100 µM | > 82.6 | 1.21 µM
10 | Cc1ccc(C2ON=C(c3ccccc3Cl)O2)cc1 (stereo unspecified) | – | > 100 µM | > 55.5 | > 1.8 µM
11 | CCC1(c2cccc(Cl)c2)ON=C(c2ccc(Cl)cc2)O1 (stereo unspecified) | – | > 100 µM | > 55.5 | > 1.8 µM
12 | Cc1ccc(C2ON=C(c3ccc(Cl)cc3)O2)cc1 (stereo unspecified) | – | > 100 µM | > 55.5 | > 1.8 µM
13 | CCc1ccc(C2ON=C(c3ccccc3Cl)O2)cc1 (stereo unspecified) | – | > 100 µM | > 55.5 | > 1.8 µM
14 | Clc1ccc(C2ON=C(c3ccccc3Cl)O2)cc1Cl (stereo unspecified) | – | > 100 µM | > 124 | 0.81 µM
15 | Clc1ccc(C2=NOC(c3ccccc3Cl)O2)cc1 (stereo unspecified) | – | > 100 µM | > 208 | 0.48 µM
16 | CCc1ccc(C2ON=C(c3cccc(Cl)c3)O2)cc1 (stereo unspecified) | > 1.8 µM | > 100 µM | > 55.5 | –
17 | CC1(c2ccc(Cl)cc2)ON=C(c2ccc(Cl)cc2)O1 (stereo unspecified) | – | > 100 µM | > 55.5 | > 1.8 µM

Row | Compound | IC50 (Entamoeba histolytica; [3]) | IC50 [1] | selectivity ratio [2] | IC50 (Entamoeba histolytica)
18 | Clc1ccc(C2=NOC(c3ccc(Cl)c(Cl)c3)O2)cc1 (stereo unspecified) | 1.13 µM | > 100 µM | > 88.5 | –
19 | Clc1ccc(C2ON=C(c3cccc(Cl)c3)O2)cc1 (stereo unspecified) | 0.71 µM | > 100 µM | > 141 | –
20 | CCC1(c2cccc(Cl)c2)ON=C(c2ccccc2Cl)O1 (stereo unspecified) | – | > 100 µM | > 55.5 | > 1.8 µM
21 | CC1(c2cccc(Br)c2)ON=C(c2ccccc2Cl)O1 (stereo unspecified) | – | > 100 µM | > 55.5 | > 1.8 µM
22 | Clc1ccc(C2=NOC(c3cccc(Cl)c3)O2)cc1 (stereo unspecified) | 0.86 µM | > 100 µM | > 116 | –
23 | Cc1ncc([N+](=O)[O-])n1CCO [METRONIDAZOLE] | – | > 100 µM | > 55.5 | –
24 | CCC1(c2cccc(Br)c2)ON=C(c2ccc(Cl)cc2)O1 (stereo unspecified) | – | > 100 µM | > 55.5 | > 1.8 µM
25 | Clc1ccccc1C1=NOC(c2ccccc2Cl)O1 (stereo unspecified) | – | > 100 µM | > 244 | 0.41 µM
26 | CCC1(c2cccc(Cl)c2)ON=C(c2cccc(Cl)c2)O1 (stereo unspecified) | – | > 100 µM | > 55.5 | > 1.8 µM
27 | Clc1ccc(C2=NOC(c3ccc(Cl)cc3)O2)cc1 (stereo unspecified) | 0.53 µM | > 100 µM | > 189 | –
28 | CC1(c2ccc(Cl)cc2)ON=C(c2ccccc2Cl)O1 (stereo unspecified) | – | > 100 µM | > 55.5 | > 1.8 µM
29 | CCC1(c2cccc(Br)c2)ON=C(c2cccc(Cl)c2)O1 (stereo unspecified) | – | > 100 µM | > 55.5 | > 1.8 µM
30 | CC1(c2ccccn2)ON=C(c2ccccc2Cl)O1 (stereo unspecified) | – | > 100 µM | > 61.7 | 1.62 µM
31 | CCc1ccc(C2ON=C(c3ccc(Cl)cc3)O2)cc1 (stereo unspecified) | – | > 100 µM | > 55.5 | > 1.8 µM
32 | Clc1ccc(C2ON=C(c3ccccc3Cl)O2)cc1 (stereo unspecified) | – | > 100 µM | > 196 | 0.51 µM
33 | CC1(c2ccc(Cl)cc2)ON=C(c2cccc(Cl)c2)O1 (stereo unspecified) | > 1.8 µM | > 100 µM | > 55.5 | –
34 | CC1(c2cccc(Br)c2)ON=C(c2cccc(Cl)c2)O1 (stereo unspecified) | – | > 100 µM | > 55.5 | > 1.8 µM
